These results are taken from ChEMBL document CHEMBL1122345, “Antihypertensive agents: angiotensin converting enzyme inhibitors. 1-[3-(Acylthio)-3-aroylpropionyl]-L-prolines” (J Med Chem, 1983).

For assay [1], the target named is T1, Angiotensin-converting enzyme (Rattus norvegicus) (UniProt P47820).
T1 sequence (whole entry): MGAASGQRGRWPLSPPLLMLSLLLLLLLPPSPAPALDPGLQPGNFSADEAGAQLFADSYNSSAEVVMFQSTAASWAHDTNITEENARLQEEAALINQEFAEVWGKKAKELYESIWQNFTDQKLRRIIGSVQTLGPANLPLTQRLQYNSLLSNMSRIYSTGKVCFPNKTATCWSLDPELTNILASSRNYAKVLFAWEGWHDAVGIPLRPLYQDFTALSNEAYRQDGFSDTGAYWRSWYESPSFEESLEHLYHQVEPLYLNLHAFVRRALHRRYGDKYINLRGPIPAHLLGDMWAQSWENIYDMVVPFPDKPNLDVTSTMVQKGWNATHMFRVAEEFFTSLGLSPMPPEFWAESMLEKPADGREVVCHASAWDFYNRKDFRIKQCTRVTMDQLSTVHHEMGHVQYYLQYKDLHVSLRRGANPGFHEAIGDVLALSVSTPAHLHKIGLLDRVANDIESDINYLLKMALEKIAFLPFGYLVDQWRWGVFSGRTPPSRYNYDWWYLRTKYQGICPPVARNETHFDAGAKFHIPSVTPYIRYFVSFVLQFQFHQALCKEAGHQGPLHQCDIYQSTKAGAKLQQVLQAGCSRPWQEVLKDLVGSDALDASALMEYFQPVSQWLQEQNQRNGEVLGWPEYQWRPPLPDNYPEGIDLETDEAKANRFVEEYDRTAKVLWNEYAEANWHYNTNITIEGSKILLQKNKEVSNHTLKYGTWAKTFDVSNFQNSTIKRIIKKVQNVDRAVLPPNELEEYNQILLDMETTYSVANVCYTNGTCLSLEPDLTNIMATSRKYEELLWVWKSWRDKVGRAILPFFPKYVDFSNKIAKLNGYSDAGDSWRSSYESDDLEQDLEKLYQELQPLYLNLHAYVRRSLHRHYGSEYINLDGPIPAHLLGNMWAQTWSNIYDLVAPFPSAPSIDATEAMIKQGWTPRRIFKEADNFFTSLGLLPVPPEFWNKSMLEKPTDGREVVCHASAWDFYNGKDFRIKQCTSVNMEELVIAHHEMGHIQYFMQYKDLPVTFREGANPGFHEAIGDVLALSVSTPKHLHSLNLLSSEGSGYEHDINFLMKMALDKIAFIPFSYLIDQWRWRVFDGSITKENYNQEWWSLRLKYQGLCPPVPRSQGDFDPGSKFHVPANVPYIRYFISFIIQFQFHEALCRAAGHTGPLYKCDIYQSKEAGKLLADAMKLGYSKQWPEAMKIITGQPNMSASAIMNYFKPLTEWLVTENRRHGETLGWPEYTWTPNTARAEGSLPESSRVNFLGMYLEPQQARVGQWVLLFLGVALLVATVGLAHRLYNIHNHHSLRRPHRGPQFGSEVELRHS
In words: Change in mean arterial blood pressure (MABP) after 20 mg/kg (po) dosage in Aorta-Coated renal hypertensive rat at 2.0 h. Type of assay: functional, organism-based. Set-up: dose 20 mg/kg. The method in brief:
(§1)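 Oral gavage to conscious, unrestrained rats made hypertensive by complete aortic ligation between the renal artery origins; only rats with MABP ≥150 mmHg on days 4–6 after coarctation used. Vehicle: ethanol, polyethylene glycol, Tween-80, diluted with saline. Direct arterial pressure via indwelling carotid cannula implanted 24 h earlier; change vs vehicle controls, means ± standard error, unpaired Student's t test.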

Assay [2] has as its target T1, Angiotensin-converting enzyme (Rattus norvegicus). In words: (§2) Change in mean arterial blood pressure (MABP) after 20 mg/kg (po) dosage in Aorta-Coated renal hypertensive rat at 0.5 h. Type of assay: functional, organism-based. Set-up: dose 20 mg/kg. The method in brief: as §1
A further assay deals with Rattus norvegicus. The assay is described as §2. Type of assay: functional. The method in brief: as §1

Consider `CC(=O)SC(CC(=O)N1CCCC1C(=O)O)C(=O)c1ccc(C(C)(C)C)cc1` (stereo not given), for which the Delta MABP in assay [1] is -19.2 mmHg; in assay [2] it was -30 mmHg. For `CC(=O)SC(CC(=O)N1CCCC1C(=O)O)C(=O)c1cccc(C(F)(F)F)c1` (stereo not given), in that order: -0.83 mmHg and -17.5 mmHg. Consider `CC(=O)SC(CC(=O)N1CCCC1C(=O)O)C(=O)c1ccc(F)cc1` (stereo not given), for which the Delta MABP was -14.7 mmHg in assay [1] and -15.8 mmHg in assay [2].

Turning to `CC(=O)SC(CC(=O)N1CCCC1C(=O)O)C(=O)c1ccc2ccccc2c1` (stereo not given), the Delta MABP was -6.67 mmHg in assay [1] and -17.3 mmHg in assay [2]. As to `CC(=O)S[C@@H](C(=O)c1ccccc1)[C@@H](C)C(=O)N1CCC[C@H]1C(=O)O`, the Delta MABP is -17.1 mmHg in assay [1] and -22.4 mmHg in assay [2].

`CC(=O)S[C@@H](C(=O)c1ccc(Br)cc1)[C@@H](C)C(=O)N1CCC[C@H]1C(=O)O`: the Delta MABP in assay [1] was -31.3 mmHg; in assay [2], -27.1 mmHg. As to `CC(=O)S[C@@H](C(=O)c1cccc(F)c1)[C@@H](C)C(=O)N1CCC[C@H]1C(=O)O`, the Delta MABP in assay [2] was -17.5 mmHg.

Turning to `COc1ccc(C(=O)C(CC(=O)N2CCCC2C(=O)O)SC(C)=O)cc1F` (stereo not given), the Delta MABP in assay [1] was -11 mmHg; in assay [2], -12.7 mmHg. As for `CC(=O)SC(CC(=O)N1CCCC1C(=O)O)C(=O)c1cccc(F)c1` (stereo not given), the figures for the Delta MABP in assay [1] and in assay [2] were -5.43 mmHg and -17 mmHg, respectively.

Regarding `CC(=O)S[C@H](C(=O)c1ccccc1)[C@@H](C)C(=O)N1CCC[C@H]1C(=O)O`, the Delta MABP in assay [1] is -23.2 mmHg; in assay [2], -23 mmHg. On to `CC(=O)SC(CC(=O)N1CCCC1C(=O)O)C(=O)c1ccc(Cl)cc1` (stereo not given), for which the figures for the Delta MABP (in assay [1]; in the assay on Rattus norvegicus) were -11.7 mmHg and -17.33 mmHg, respectively. For `O=C(c1ccc(Br)cc1)C(S)CC(=O)N1CCCC1C(=O)O` (stereo not given), the Delta MABP in assay [1] was -12 mmHg; in assay [2], -8.8 mmHg. For `C[C@H](CS)C(=O)N1CCC[C@H]1C(=O)O`, in that order: -21.7 mmHg and -27.7 mmHg. `O=C(SC(CC(=O)N1CCCC1C(=O)O)C(=O)c1ccc(F)cc1)c1ccccc1` (stereo not given): the values for the Delta MABP in assay [1] and in assay [2] were -6.5 mmHg and -12 mmHg, respectively. On to `CC(=O)SC(CC(=O)N1CCCC1C(=O)O)C(=O)c1ccc2c(c1)CCC2` (stereo not given), for which the Delta MABP was -30 mmHg in assay [1] and -18.5 mmHg in assay [2]. As to `O=C(SC(CC(=O)N1CCCC1C(=O)O)C(=O)c1ccc(Br)cc1)c1ccccc1` (stereo not given), the values for the Delta MABP in assay [1] and in assay [2] were -14.3 mmHg and -10 mmHg, respectively. On the same counts, the results for `CC(=O)SC(C(=O)c1ccc(Cl)cc1)C(C)C(=O)N1CCCC1C(=O)O` (stereo not given) are -30.5 mmHg and -24 mmHg.

With `O=C(SC(CC(=O)N1CCCC1C(=O)O)C(=O)c1ccccc1)c1ccccc1` (stereo not given), the Delta MABP in assay [1] was -22.7 mmHg; in assay [2], -1 mmHg. For `CC(=O)SC(CC(=O)N1CCCC1C(=O)O)C(=O)c1ccccc1` (stereo not given), the Delta MABP in assay [1] is -5.25 mmHg; in the assay with Rattus norvegicus, -19.2 mmHg. With `CC(=O)SC(CC(=O)N1CCCC1C(=O)O)C(=O)c1ccc(Br)cc1` (stereo not given), the Delta MABP in assay [1] was -10.4 mmHg; in assay [2], -18.3 mmHg.

Consider `O=C(SC(CC(=O)N1CCCC1C(=O)O)C(=O)c1cccc(F)c1)c1ccccc1` (stereo not given), for which the Delta MABP in assay [1] is 3.75 mmHg; in assay [2], -41 mmHg. On the same counts, the results for `CC(=O)S[C@H](C(=O)c1ccc(Br)cc1)[C@@H](C)C(=O)N1CCC[C@H]1C(=O)O` are -26.7 mmHg and -23.5 mmHg.

`CC(=O)S[C@H](C(=O)c1cccc(F)c1)[C@@H](C)C(=O)N1CCC[C@H]1C(=O)O`: the Delta MABP was -28 mmHg in assay [1] and -24.8 mmHg in assay [2].
